According to ChEMBL document CHEMBL1124084, “Studies on scavengers of active oxygen species. 1. Synthesis and biological activity of 2-O-alkylascorbic acids” (J Med Chem, 1988):

Key:
[1] = species: Rattus norvegicus; experiment: Antilipid peroxidation was determined; type: functional
Procedure, shortened: (§1)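 Rat brain lipid peroxidation: brains from male SD rats (12 weeks old), exsanguinated under pentobarbital anaesthesia, homogenized to 5% in phosphate buffer pH 7.4. Homogenate incubated with test drug at 37 °C for 1 h. Lipid peroxide quantified by the thiobarbituric acid method.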

[2] = Reducing activity determined by the use of stable radical alpha,alpha-di-phenyl-beta-picrylhydrazyl (DPPH); parameters: concentration or dose not given beside the values
[3] = species: Rattus norvegicus; experiment: Inhibition of lipid peroxidation was determined with rat brain tissue homogenates; type: functional
Procedure, shortened: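 Brains excised from male SD rats (12 weeks), exsanguinated under pentobarbital anesthesia; 5% homogenate in phosphate buffer pH 7.4 incubated with test drug 1 h at 37 °C; lipid peroxide quantified by thiobarbituric acid method.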

[4] = species: Rattus norvegicus; experiment: Antilipid peroxidation was measured at 10e-5 M concentration; type: functional; procedure, shortened: as §1

SMILES | Antilipid peroxidation [1] [%] | Reducing activity [2] [%] | IC50 [3] [µM] | Antilipid peroxidation [4] [%]
CCCCCCCCCCCCCCCCCCOC1=C(O)OC(CCO)C1=O (configuration not stated) | 52 | 93.9 | 6.8 | 
CCCCCCCCOC1=C(O)OC(C(O)CO)C1=O (configuration not stated) |  | 93.9 |  | 1.6
CCCCCCCCCCCCCCCCCCOC1=C(O)[C@@H](C(O)CO)OC1=O (stereo in doubt; 8) | 44.7 |  |  | 
CCCCCCCCCCCCCCCCCOC1=C(O)OC(C(O)CO)C1=O (configuration not stated) | 48.8 |  | 11 | 
CCCCCCCCCCCCCCCCCCOC1=C(O)OC(C(O)COC(C)=O)C1=O (configuration not stated) |  |  | 4.2 | 76.3
CCCCCCCCCCCCCCCCCCOC1=C(O)[C@@H](C(O)CO)OC1=O (stereo in doubt; 5k) | 65.9 | 95.4 |  | 
CCCCCCOc1ccc(COC2=C(O)OC(C(O)CO)C2=O)cc1 (configuration not stated) | 38.8 |  |  | 
CCCCCCCCCCCOC1=C(O)OC(C(O)CO)C1=O (configuration not stated) | 43.4 | 94.6 | 13 | 
CCCCCCCCCCCCCCCCCCOC1=C(O)OC(C2COC(C)(C)O2)C1=O (configuration not stated) |  |  | 2.4 | 58.5
CCCCCCCCCCCCCCCCOC1=C(O)OC(C(O)CO)C1=O (configuration not stated) | 56.1 |  | 6.8 | 
CCCCCCCCCCCCCCCCCCCCOC1=C(O)OC(C(O)CO)C1=O (configuration not stated) | 75.8 | 95.3 | 4.7 | 
CCCCCCCCCCCCCCCCCCOC1=C(OC)C(C(O)CO)OC1=O (configuration not stated) |  |  |  | 12.5
CCCCCCCCCCCCCCCCCCOC1=C(O)O/C(=C\CO)C1=O |  |  | 8.5 | 53.5
CCCCCCCCCCOC1=C(O)OC(C(O)CO)C1=O (configuration not stated) | 42.5 |  | 13 | 
CCCCCCCCCCCCOC1=C(O)OC(C(O)CO)C1=O (configuration not stated) | 67.4 |  | 5.4 | 
CCCCCCCCCOC1=C(O)OC(C(O)CO)C1=O (configuration not stated) | 22.4 |  | 27 | 
CCCCCCCCCCCCCOC1=C(O)OC(C(O)CO)C1=O (configuration not stated) | 57.4 |  | 7.4 | 
CCCCCCCCCCCCCCCCCCCCCOC1=C(O)OC(C(O)CO)C1=O (configuration not stated) | 30.6 | 94.3 | 11 | 
